Source: publication PMC12166256 (Clinical Pharmacology and Therapeutics, 2025)
Marks after values point to notes of the source that are not given here.

Tests used:
[1] = MAD study: plasma and urine pharmacokinetics; assay type: in vivo, human; settings: for CLR (renal clearance), mean ± SD / CLR, geometric mean: MAD steady state
Procedure, shortened: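 Healthy males got oral doses for 14 days: 100 mg once daily fasted, or 100, 200 or 300 mg twice daily fed. Plasma was drawn pre-dose and […] on Day 1, pre-dose and at 3 h on Days 4, 7 and 12, and up to 120 h after the final Day 14 morning dose. Urine was collected over 24 h at steady state. LC–MS/MS, LLOQ 2 ng/mL; non-compartmental analysis.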

TNFα = settings: in vitro; cited from earlier work
TNF = settings: read-out: 50% inhibitory concentration [IC50], TNF inhibition; in vitro; cited from earlier work
[2] = tested on: collagen-induced arthritis mouse model; settings: cited from earlier work
[3] = MAD Day 14, 100 mg BID fed, n = 6

R ac, geometric mean ([1]; MAD Day 14, 100 mg BID fed): (5.38) [17] | V z/F, geometric mean ([1]; MAD Day 14, 100 mg BID fed): (2,250) [51] L | t max, median (min, max) ([1]; MAD Day 14, 100 mg BID fed): 3.00 (1.00, 4.00) h | t 1/2z, geometric mean [1, 3]: (23.6) [13] h | t 1/2z, mean ± SD [1, 3]: 23.8 ± 3.18 ^g h | AUC0-tau, geometric mean ([1]; MAD Day 14, 100 mg QD fasted): (1,680) [27] ng·h/mL | AUC0-tau, mean ± SD ([1]; MAD Day 14, 100 mg QD fasted): 1,750 ± 471 ng·h/mL | C av, geometric mean ([1]; MAD Day 14, 100 mg QD fasted): (70.0) [27] ng/mL | C av, mean ± SD ([1]; MAD Day 14, 100 mg QD fasted): 72.9 ± 19.6 ng/mL | C max, geometric mean ([1]; MAD Day 14, 100 mg QD fasted): (153) [31] ng/mL | C max, mean ± SD ([1]; MAD Day 14, 100 mg QD fasted): 161 ± 49.2 ng/mL | C trough, geometric mean ([1]; MAD Day 14, 100 mg QD fasted): (35.2) [31] ng/mL | C trough, mean ± SD ([1]; MAD Day 14, 100 mg QD fasted): 37.2 ± 11.5 ng/mL | CLss/F, geometric mean ([1]; MAD Day 14, 100 mg QD fasted): (59.5) [37] L/h | CLss/F, mean ± SD ([1]; MAD Day 14, 100 mg QD fasted): 62.5 ± 23.4 L/h | FLrel (relative fluctuation), geometric mean ([1]; MAD Day 14, 100 mg QD fasted): (168) [20] % | R ac (accumulation ratio), mean ± SD ([1]; MAD Day 14, 100 mg QD fasted): 2.52 ± 0.431 | R ac Cmax (accumulation ratio based on C max), mean ± SD ([1]; MAD Day 14, 100 mg QD fasted): 1.87 ± 0.400 | R ac, geometric mean ([1]; MAD Day 14, 100 mg QD fasted): (2.50) [17] | V z/F, geometric mean ([1]; MAD Day 14, 100 mg QD fasted): (2,530) [38] L | V z/F, mean ± SD ([1]; MAD Day 14, 100 mg QD fasted): 2,700 ± 1,020 L | t 1/2z, geometric mean ([1]; MAD Day 14, 100 mg QD fasted): (29.5) [28] h | t 1/2z, mean ± SD ([1]; MAD Day 14, 100 mg QD fasted): 30.3 ± 8.43 h | t max, median (min, max) ([1]; MAD Day 14, 100 mg QD fasted): 3.00 (2.00, 4.00) h | AUC0-tau, geometric mean ([1]; MAD Day 14, 200 mg BID fed): (4,990) [37] ng·h/mL | AUC0-tau, mean ± SD ([1]; MAD Day 14, 200 mg BID fed): 5,370 ± 2,010 ng·h/mL | C av, geometric mean ([1]; MAD Day 14, 200 mg BID fed): (416) [37] ng/mL | C av, mean ± SD ([1]; MAD Day 14, 200 mg BID fed): 448 ± 167 ng/mL | C max, geometric mean ([1]; MAD Day 14, 200 mg BID fed): (511) [35] ng/mL | C max, mean ± SD ([1]; MAD Day 14, 200 mg BID fed): 547 ± 193 ng/mL | C trough, geometric mean ([1]; MAD Day 14, 200 mg BID fed): (349) [43] ng/mL | C trough, mean ± SD ([1]; MAD Day 14, 200 mg BID fed): 383 ± 163 ng/mL | CLss/F, geometric mean ([1]; MAD Day 14, 200 mg BID fed): (40.1) [47] L/h | CLss/F, mean ± SD ([1]; MAD Day 14, 200 mg BID fed): 43.7 ± 20.6 L/h | FLrel (relative fluctuation), geometric mean ([1]; MAD Day 14, 200 mg BID fed): (44.7) [27] % | R ac (accumulation ratio), mean ± SD ([1]; MAD Day 14, 200 mg BID fed): 4.65 ± 0.654 | R ac Cmax (accumulation ratio based on C max), mean ± SD ([1]; MAD Day 14, 200 mg BID fed): 3.91 ± 0.612 | R ac, geometric mean ([1]; MAD Day 14, 200 mg BID fed): (4.60) [14] | V z/F, geometric mean ([1]; MAD Day 14, 200 mg BID fed): (1,380) [62] L | V z/F, mean ± SD ([1]; MAD Day 14, 200 mg BID fed): 1,590 ± 983 L | t 1/2z, geometric mean ([1]; MAD Day 14, 200 mg BID fed): (23.9) [14] h | t 1/2z, mean ± SD ([1]; MAD Day 14, 200 mg BID fed): 24.1 ± 3.28 h | t max, median (min, max) ([1]; MAD Day 14, 200 mg BID fed): 3.00 (2.00, 8.00) h | AUC0-tau, geometric mean ([1]; MAD Day 14, 300 mg BID fed): (9,290) [27] ng·h/mL | AUC0-tau, mean ± SD ([1]; MAD Day 14, 300 mg BID fed): 9,670 ± 2,650 ng·h/mL | C av, geometric mean ([1]; MAD Day 14, 300 mg BID fed): (774) [27] ng/mL | C av, mean ± SD ([1]; MAD Day 14, 300 mg BID fed): 806 ± 221 ng/mL | C max, geometric mean ([1]; MAD Day 14, 300 mg BID fed): (947) [27] ng/mL | C max, mean ± SD ([1]; MAD Day 14, 300 mg BID fed): 982 ± 261 ng/mL | C trough, geometric mean ([1]; MAD Day 14, 300 mg BID fed): (639) [32] ng/mL | C trough, mean ± SD ([1]; MAD Day 14, 300 mg BID fed): 676 ± 215 ng/mL | CLss/F, geometric mean ([1]; MAD Day 14, 300 mg BID fed): (32.3) [37] L/h | CLss/F, mean ± SD ([1]; MAD Day 14, 300 mg BID fed): 33.9 ± 12.7 L/h | FLrel (relative fluctuation), geometric mean ([1]; MAD Day 14, 300 mg BID fed): (46.1) [29] % | R ac (accumulation ratio), mean ± SD ([1]; MAD Day 14, 300 mg BID fed): 4.40 ± 1.22 | R ac Cmax (accumulation ratio based on C max), mean ± SD ([1]; MAD Day 14, 300 mg BID fed): 3.62 ± 0.861 | R ac, geometric mean ([1]; MAD Day 14, 300 mg BID fed): (4.25) [28] | V z/F, geometric mean ([1]; MAD Day 14, 300 mg BID fed): (991) [29] L | V z/F, mean ± SD ([1]; MAD Day 14, 300 mg BID fed): 1,030 ± 299 L | t 1/2z, geometric mean ([1]; MAD Day 14, 300 mg BID fed): (21.3) [23] h | t 1/2z, mean ± SD ([1]; MAD Day 14, 300 mg BID fed): 21.7 ± 4.92 h | t max, median (min, max) ([1]; MAD Day 14, 300 mg BID fed): 3.00 (2.00, 6.00) h | CLR (renal clearance), mean ± SD ([1]; 100 mg BID fed): 5.16 ± 2.10 L/h | CLR, geometric mean ([1]; 100 mg BID fed): (4.83) [41] L/h | CLR (renal clearance), mean ± SD ([1]; 100 mg QD fasted): 5.53 ± 1.67 L/h | CLR, geometric mean ([1]; 100 mg QD fasted): (5.30) [30] L/h | CLR (renal clearance), mean ± SD ([1]; 200 mg BID fed): 4.62 ± 0.862 L/h | CLR, geometric mean ([1]; 200 mg BID fed): (4.55) [19] L/h | CLR (renal clearance), mean ± SD ([1]; 300 mg BID fed): 4.92 ± 0.929 L/h | CLR, geometric mean ([1]; 300 mg BID fed): (4.85) [19] L/h | accumulation ([1]; after QD dosing): 2.52 fold | apparent volume of distribution ([1]; healthy participants): > 1,000 L
SMILES: CN1C(=O)c2cccc(OC(F)F)c2[C@H]2C[C@@H]1c1nc3ccc(-c4cnc(C5(N)CCC5)nc4)cc3n12 [Balinatunfib]
concentration leading to 90% occupancy of TNFα [OCC90] (TNFα): 16 nM | IC50 (TNF): 0.035 µM | average free efficacious exposure in mice ([2]; collagen-induced arthritis mouse model): 24 nM | efficacy in collagen-induced arthritis mouse model ([2]; in vivo): antibody‐like efficacy
